Key:
[1] = Tmax in Swiss Webster mouse at 66 mg/kg, po by HPLC-MS/MS analysis; type: ADME, organism-based; parameters: dose 66 mg/kg, route oral; settings: in vivo
Method in brief: (§1)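 Male Swiss Webster mice (n = 3 per time point), single dose by oral gavage (sterile water solution) or tail-vein bolus i.v. (water diluted 1:1 with 2× saline, over ~10–20 s); dose volume 5 ml/kg. Terminal blood sampled from 5 min to 72 h postdose; plasma quantified by HPLC-MS/MS (positive-ion SRM). Noncompartmental analysis gave Cmax, Tmax, AUC0-∞, CL, Vss; bioavailability from p.o. versus i.v. exposure.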

[2] = Tmax in Swiss Webster mouse at 16.5 mg/kg, po by HPLC-MS/MS analysis; type: ADME, organism-based; parameters: dose 16.5 mg/kg, route oral; settings: in vivo; method in brief: as §1
Mus musculus [3] = assay: Toxicity in BALB/c mouse assessed as ruffled fur at 50 mg/kg/day, ip administered for five days; type: organism-based; parameters: route intraperitoneal; settings: in vivo
[4] = Oral bioavailability in Swiss Webster mouse at 131 mg/kg by HPLC-MS/MS analysis; type: ADME, organism-based; settings: in vivo; method in brief: as §1
Mus musculus [5] = assay: Toxicity in BALB/c mouse assessed as ataxia at 100 mg/kg/day, ip after second dose; type: organism-based; parameters: route intraperitoneal; settings: in vivo
[6] = Half life in Swiss Webster mouse at 16.5 mg/kg, po by HPLC-MS/MS analysis; type: ADME, organism-based; parameters: dose 16.5 mg/kg, route oral; settings: in vivo
Method in brief: (§2)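 Male Swiss Webster mice, n = 3 per time point. For i.v., the compound was dissolved in sterile water, diluted 1:1 with 2× saline, and given as a tail-vein bolus over ~10–20 s. For p.o., it was given by gavage in sterile water. Dose volume was 5 ml/kg. Terminal plasma was taken from 5 min to 72 h and measured by HPLC-MS/MS (calibration 2.5–10,000 nM). Parameters came from noncompartmental analysis.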

Mus musculus [7] = assay: AUC (0 to infinity) in Swiss Webster mouse at 66 mg/kg, po by HPLC-MS/MS analysis; type: ADME, organism-based, Plasma; parameters: time infinity, dose 66 mg/kg, route oral; settings: in vivo; method in brief: as §2
Mus musculus [8] = assay: Toxicity in BALB/c mouse assessed as hypoactivity at 100 mg/kg/day, ip after second dose; type: organism-based; parameters: route intraperitoneal; settings: in vivo
[9] = Cmax in Swiss Webster mouse at 4.9 mg/kg, iv by HPLC-MS/MS analysis; type: ADME, organism-based; parameters: dose 4.9 mg/kg, route intravenous; settings: in vivo; method in brief: as §2
Mus musculus [10] = assay: Renal toxicity in BALB/c mouse assessed as blood urea nitrogen level in serum at 10 mg/kg/day, iv administered for five days (Rvb= 20 mg/dl); type: organism-based; parameters: route intravenous; settings: in vivo
Method in brief: (§3)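 Female BALB/c mice (n = 5 per dose), dosed once daily for 5 consecutive days p.o. (20 ml/kg) or i.v. (10 ml/kg) with compound in sterile water, prepared fresh daily under yellow light. Vehicle controls n = 5 per route. Clinical observations, body weights, serum chemistry and hematology on day 6 before necropsy; histopathology of formalin-fixed tissues. Chemistry analysed by one-way ANOVA with Dunnett's posttest.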

Mus musculus [11] = assay: Hepatotoxicity in BALB/c mouse assessed as alkaline phosphatase level in serum at 100 mg/kg/day, po administered for five days (Rvb= 129 U/L); type: toxicity, organism-based; parameters: route oral; settings: in vivo
Mus musculus [12] = assay: Toxicity in BALB/c mouse assessed as occurrence of ruffled fur at 150 mg/kg/day, po administered for five days measured on day 4; type: organism-based; parameters: route oral; settings: in vivo; method in brief: as §3
[13] = Clearance in Swiss Webster mouse at 5 mg/kg, iv by HPLC-MS/MS analysis; type: ADME, organism-based; parameters: dose 5 mg/kg, route intravenous; settings: in vivo; method in brief: as §2
[14] = Cmax in Swiss Webster mouse at 5 mg/kg, iv by HPLC-MS/MS analysis; type: ADME, organism-based; parameters: dose 5 mg/kg, route intravenous; settings: in vivo; method in brief: as §2
Mus musculus [15] = assay: Hepatotoxicity in BALB/c mouse assessed as ALT level in serum at 100 mg/kg/day, po administered for five days (Rvb= 36 U/L); type: toxicity, organism-based; parameters: route oral; settings: in vivo
[16] = Cmax in Swiss Webster mouse at 70 mg/kg, po by HPLC-MS/MS analysis; type: ADME, organism-based; parameters: dose 70 mg/kg, route oral; settings: in vivo; method in brief: as §2
Leishmania donovani [17] = assay: Antileishmanial activity against Leishmania donovani WR378 infected in golden Syrian hamster assessed as reduction in bone marrow parasitemia at 100 mg/kg/day, po administered for five days; type: functional; settings: 120 h
Method in brief: (§4)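 11-day golden hamster VL model adapted from an 8-day method, using L. donovani WR378 metacyclic promastigotes. Dosing was oral, once daily for 5 days. Animals were euthanized on day 11 post-infection. Liver, spleen and femoral bone marrow (flushed with Schneider's medium) were harvested.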

[18] = Induction of mutagenicity in Salmonella serovar Typhimurium TA 100 assessed as number of revertant colonies at 100 ug by Ames assay in presence of Aroclor 1254-induced rat liver S9 metabolic activation system; type: toxicity, subcellular, Salmonella enterica subsp. enterica serovar Typhimurium
Method in brief: (§5)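 Ames plate incorporation with S. Typhimurium TA98 and TA100, with or without Aroclor 1254-induced rat liver S9 (10% vol/vol). Compound was dissolved in sterile water and serially diluted to 1–500 μg/plate. Positive controls were 2-nitrofluorene and sodium azide without S9, and 2-aminoanthracene with S9; sterile water and DMSO served as vehicles. Revertant colonies and background lawn were scored. A mutagen was defined as a mean revertant count at least 2-fold over solvent control. Single experiment.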

[19] = Induction of mutagenicity in Salmonella serovar Typhimurium TA 100 assessed as number of revertant colonies at 10 ug by Ames assay in presence of Aroclor 1254-induced rat liver S9 metabolic activation system; type: toxicity, subcellular, Salmonella enterica subsp. enterica serovar Typhimurium; method in brief: as §5
[20] = Drug level in Swiss Webster mouse spleen at 5 mg/kg, iv after 2 hrs by HPLC/UV analysis; settings: read-out: Drug uptake
Mus musculus [21] = assay: Toxicity in BALB/c mouse at 50 mg/kg/day, po administered for five days; type: organism-based; parameters: route oral; settings: in vivo
Mus musculus [22] = assay: Renal toxicity in BALB/c mouse assessed as phosphorus level in serum at 30 mg/kg/day, iv administered for five days (Rvb= 6.1 mg/dl); type: organism-based; parameters: route intravenous; settings: in vivo; method in brief: as §3
Leishmania donovani [23] = assay: Antileishmanial activity against Leishmania donovani WR378 infected in golden Syrian hamster assessed as reduction in liver parasitemia at 10 mg/kg/day, po administered for five days; type: functional; settings: 120 h; method in brief: as §4
Mus musculus [24] = assay: Toxicity in BALB/c mouse assessed as hypoactivity at 50 mg/kg/day, ip administered for five days; type: organism-based; parameters: route intraperitoneal; settings: in vivo
[25] = Drug level in Swiss Webster mouse liver at 5 mg/kg, iv after 2 hrs by HPLC/UV analysis; settings: read-out: Drug uptake
Mus musculus [26] = assay: Hepatotoxicity in BALB/c mouse assessed as alkaline phosphatase level in serum at 30 mg/kg/day, iv administered for five days (Rvb= 134 U/L); type: toxicity, organism-based; parameters: route intravenous; settings: in vivo
[27] = Volume of distribution in Swiss Webster mouse at 5 mg/kg, iv by HPLC-MS/MS analysis; type: ADME, organism-based; parameters: dose 5 mg/kg, route intravenous; settings: in vivo
Method in brief: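 Male Swiss Webster mice (n = 3 per time point) got a single tail-vein bolus over ~10 to 20 s, 5 ml/kg. Compound was dissolved in sterile water at 2× and diluted 1:1 with 2× saline. Terminal blood was taken from 5 min to 72 h, and plasma was quantified by HPLC-MS/MS. Vss came from noncompartmental analysis.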

Mus musculus [28] = assay: Toxicity in BALB/c mouse assessed as occurrence of tremor at 20 mg/kg/day, iv administered for five days measured on day 2; type: organism-based; parameters: route intravenous; settings: in vivo; method in brief: as §3
Leishmania donovani [29] = assay: Antileishmanial activity against Leishmania donovani WR378 infected in golden Syrian hamster assessed as reduction in spleen parasitemia at 100 mg/kg/day, po administered for five days; type: functional; settings: 120 h; method in brief: as §4
Leishmania donovani [30] = assay: Antileishmanial activity against Leishmania donovani WR378 infected in golden Syrian hamster assessed as reduction in liver parasitemia at 30 mg/kg/day, po administered for five days; type: functional; settings: 120 h; method in brief: as §4

## CCOc1cc(NC(=N)c2ccccn2)ccc1-c1ccc(-c2ccc(NC(=N)c3ccccn3)cc2OCC)o1
[1]
  Tmax: 2 h
[2]
  Tmax: 2 h
Mus musculus [3]
  Activity: Toxic
[4]
  bioavailability: 25%
Mus musculus [5]
  Activity: Toxic
[6]
  half-life: 24 h
Mus musculus [7]
  AUC: 5.6 µM·h
Mus musculus [8]
  Activity: Toxic
[9]
  Cmax: 4.24 µM
Mus musculus [10]
  Activity: 24 mg/dL
Mus musculus [11]
  Activity: 120 U/L
Mus musculus [12]
  Activity: Toxic

## CC(C)Oc1cc(NC(=N)c2ccccn2)ccc1-c1ccc(-c2ccc(NC(=N)c3ccccn3)cc2OC(C)C)o1
[13]
  clearance: 13.1 mL/min/kg
[14]
  Cmax: 10.4 µM
Mus musculus [15]
  Activity: 34 U/L
[16]
  Cmax: 1.76 µM
Leishmania donovani [17]
  inhibition in vivo at 100 mg/kg/day: 92%
[18]
  Activity: 98
[19]
  Activity: 148
[20]
  concentration at 2 h: 13.5 µM
Mus musculus [21]
  Activity: Non-toxic
Mus musculus [22]
  Activity: 7.6 mg/dL
Leishmania donovani [23]
  inhibition in vivo at 10 mg/kg/day: 10%
Mus musculus [24]
  Activity: Toxic
[25]
  concentration at 2 h: 18.7 µM
Mus musculus [26]
  Activity: 118 U/L
[27]
  Vd: 15 L/kg
Mus musculus [28]
  Activity: Toxic
Leishmania donovani [29]
  inhibition in vivo at 100 mg/kg/day: 79%
Leishmania donovani [30]
  inhibition in vivo at 30 mg/kg/day: 75%

— ChEMBL document CHEMBL1275590, “Novel arylimidamides for treatment of visceral leishmaniasis” (Antimicrob Agents Chemother, 2010)
